Laboratory results published in ChEMBL document CHEMBL1759910, “Imidazopyridine CB2 agonists: optimization of CB2/CB1 selectivity and implications for in vivo analgesic efficacy” (Bioorg Med Chem Lett, 2011).
Calls of active or inactive are those of the source.

Legend:
Cannabinoid receptor 2 [1] = molecular target: T1, Cannabinoid receptor 2 (Homo sapiens, UniProt P34972); assay: Agonist activity at human CB2 receptor expressed in CHO-K1 cells assessed as inhibition of forskolin-stimulated cAMP level; type: functional, cell-based
Procedure, shortened: (§1)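 Receptor (human or rat CB1 or CB2) expressed in CHO-K1 cells, 1000 cells per well, added to compound and incubated at room temperature for 15 min. Read-out is IC50 with Emax.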

Cannabinoid receptor 2 [2] = molecular target: T1, Cannabinoid receptor 2; assay: Agonist activity at human CB2 receptor expressed in CHO-K1 cells assessed as inhibition of forskolin-stimulated cAMP level relative to control; type: functional, cell-based; procedure, shortened: as §1
Cannabinoid receptor 1 [3] = molecular target: T2, Cannabinoid receptor 1 (Homo sapiens, UniProt P21554); assay: Agonist activity at human CB1 receptor expressed in CHO-K1 cells assessed as inhibition of forskolin-stimulated cAMP level; type: functional, cell-based; procedure, shortened: as §1
Cannabinoid receptor 1 [4] = molecular target: T2, Cannabinoid receptor 1; assay: Agonist activity at human CB1 receptor expressed in CHO-K1 cells assessed as inhibition of forskolin-stimulated cAMP level relative to control; type: functional, cell-based; procedure, shortened: as §1
[5] = Plasma protein binding in rat assessed as fraction unbound; type: ADME, cell-free
Procedure, shortened: (§2)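 Free fraction in rat plasma measured by ultrafiltration or equilibrium dialysis after incubation with rat plasma.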

Cannabinoid receptor 2 [6] = molecular target: T3, Cannabinoid receptor 2 (Rattus norvegicus, UniProt Q9QZN9); assay: Agonist activity at rat CB2 receptor expressed in CHO-K1 cells assessed as inhibition of forskolin-stimulated cAMP level; type: functional, cell-based; procedure, shortened: as §1
T3 sequence (Q9QZN9 whole entry): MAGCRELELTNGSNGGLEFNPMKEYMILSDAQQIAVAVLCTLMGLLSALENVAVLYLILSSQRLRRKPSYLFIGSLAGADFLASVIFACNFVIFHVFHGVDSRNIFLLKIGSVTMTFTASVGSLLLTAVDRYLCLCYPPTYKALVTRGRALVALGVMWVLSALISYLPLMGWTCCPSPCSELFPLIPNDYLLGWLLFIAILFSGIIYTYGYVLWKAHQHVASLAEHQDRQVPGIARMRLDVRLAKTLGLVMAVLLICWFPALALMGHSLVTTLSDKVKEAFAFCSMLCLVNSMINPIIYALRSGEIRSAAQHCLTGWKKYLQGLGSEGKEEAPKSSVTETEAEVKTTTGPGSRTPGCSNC

[7] = molecular target: T4, Cannabinoid receptor 2 (Rattus norvegicus) (UniProt Q9QZN9); assay: Agonist activity at rat CB2 receptor expressed in CHO-K1 cells assessed as inhibition of forskolin-stimulated cAMP level relative to control; type: functional, cell-based; procedure, shortened: as §1
T4 sequence (whole entry): T3 sequence (Q9QZN9 whole entry)

Cannabinoid receptor 1 [8] = molecular target: Cannabinoid receptor 1 (Rattus norvegicus, UniProt P20272); assay: Agonist activity at rat CB1 receptor expressed in CHO-K1 cells assessed as inhibition of forskolin-stimulated cAMP level; type: functional, cell-based; procedure, shortened: as §1
[9] = molecular target: Cannabinoid receptor 1 (Rattus norvegicus) (UniProt P20272); assay: Agonist activity at rat CB1 receptor expressed in CHO-K1 cells assessed as inhibition of forskolin-stimulated cAMP level relative to control; type: functional, cell-based; procedure, shortened: as §1
Rattus norvegicus [10] = assay: Analgesic activity in Lewis rat complete Freund's adjuvant-induced hyperalgesia model assessed as reversal in paw withdrawal threshold at 100 mg/kg, po and sc; type: functional, organism-based; parameters: dose 100 mg/kg
Procedure, shortened: (§3)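 Rats with CFA-induced hyperalgesia dosed orally or subcutaneously at 100 mpk. Naproxen 20 mg/kg and vehicle served as controls. Paw withdrawal threshold read at baseline, after CFA, and post-dose (30, 60 or 120 min). Plasma, brain and CSF drug levels measured at the 60 or 120 min post-dose timepoint.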

[11] = Plasma concentration in Lewis rat complete Freund's adjuvant-induced hyperalgesia model at 100 mg/kg, po and sc at 60 mins; type: ADME, organism-based; parameters: dose 100 mg/kg, route oral; procedure, shortened: as §3
[12] = Drug level in brain of Lewis rat complete Freund's adjuvant-induced hyperalgesia at 100 mg/kg, po and sc at 60 mins; type: ADME, organism-based; parameters: dose 100 mg/kg, route oral; settings: read-out: Drug uptake; procedure, shortened: as §3
[13] = Drug level in cerebrospinal fluid of Lewis rat complete Freund's adjuvant-induced hyperalgesia model at 100 mg/kg, po and sc at 60 mins; type: ADME, organism-based; parameters: dose 100 mg/kg, route oral; settings: read-out: Drug uptake; procedure, shortened: as §3
Rattus norvegicus [14] = assay: Neurotoxicity in rat assessed as impairment of motor co-ordination at 100 mg/kg, po by rotarod method; type: toxicity, organism-based; parameters: dose 100 mg/kg, route oral; settings: in vivo
[15] = Plasma protein binding in rat; type: ADME, cell-free; settings: read-out: PPB (converted); procedure, shortened: as §2
Cannabinoid receptor 2 [16] = molecular target: T1, Cannabinoid receptor 2; assay: Binding affinity to human CB2 receptor
Cannabinoid receptor 1 [17] = molecular target: T2, Cannabinoid receptor 1; assay: Binding affinity to human CB1 receptor
[18] = Plasma concentration in Lewis rat complete Freund's adjuvant-induced hyperalgesia model at 100 mg/kg, po and sc at 120 mins; type: ADME, organism-based; parameters: dose 100 mg/kg, route oral; procedure, shortened: as §3
[19] = Drug level in brain of Lewis rat complete Freund's adjuvant-induced hyperalgesia model at 100 mg/kg, po and sc at 120 mins; type: ADME, organism-based; parameters: dose 100 mg/kg, route oral; settings: read-out: Drug uptake; procedure, shortened: as §3
[20] = Drug level in cerebrospinal fluid of Lewis rat complete Freund's adjuvant-induced hyperalgesia model at 100 mg/kg, po and sc at 120 mins; type: ADME, organism-based; parameters: dose 100 mg/kg, route oral; settings: read-out: Drug uptake; procedure, shortened: as §3

T1 sequence (P34972 whole entry): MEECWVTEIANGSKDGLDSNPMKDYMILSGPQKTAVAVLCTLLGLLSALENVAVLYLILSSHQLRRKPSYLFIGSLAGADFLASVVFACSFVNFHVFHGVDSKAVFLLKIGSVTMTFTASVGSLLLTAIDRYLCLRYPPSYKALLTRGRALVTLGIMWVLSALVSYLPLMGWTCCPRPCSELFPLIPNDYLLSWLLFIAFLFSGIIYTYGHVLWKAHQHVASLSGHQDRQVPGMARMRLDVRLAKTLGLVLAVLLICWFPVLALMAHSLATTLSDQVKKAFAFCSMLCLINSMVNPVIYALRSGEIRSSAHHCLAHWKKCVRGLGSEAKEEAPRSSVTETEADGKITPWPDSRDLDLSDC
T2 sequence (P21554 whole entry): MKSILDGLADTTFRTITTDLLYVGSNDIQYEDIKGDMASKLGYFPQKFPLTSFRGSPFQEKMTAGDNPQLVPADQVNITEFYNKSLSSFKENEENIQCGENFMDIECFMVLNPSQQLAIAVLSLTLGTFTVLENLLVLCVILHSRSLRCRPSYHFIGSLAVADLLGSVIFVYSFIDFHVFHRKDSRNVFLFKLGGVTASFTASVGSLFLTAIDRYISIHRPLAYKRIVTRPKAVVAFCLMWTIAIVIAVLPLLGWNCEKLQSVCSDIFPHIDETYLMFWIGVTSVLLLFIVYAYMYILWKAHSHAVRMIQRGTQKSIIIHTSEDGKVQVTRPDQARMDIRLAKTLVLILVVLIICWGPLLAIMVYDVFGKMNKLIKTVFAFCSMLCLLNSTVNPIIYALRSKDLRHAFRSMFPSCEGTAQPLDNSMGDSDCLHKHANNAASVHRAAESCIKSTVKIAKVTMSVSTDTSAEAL
Sequence of Cannabinoid receptor 1 (Rattus norvegicus, UniProt P20272) (P20272 whole entry): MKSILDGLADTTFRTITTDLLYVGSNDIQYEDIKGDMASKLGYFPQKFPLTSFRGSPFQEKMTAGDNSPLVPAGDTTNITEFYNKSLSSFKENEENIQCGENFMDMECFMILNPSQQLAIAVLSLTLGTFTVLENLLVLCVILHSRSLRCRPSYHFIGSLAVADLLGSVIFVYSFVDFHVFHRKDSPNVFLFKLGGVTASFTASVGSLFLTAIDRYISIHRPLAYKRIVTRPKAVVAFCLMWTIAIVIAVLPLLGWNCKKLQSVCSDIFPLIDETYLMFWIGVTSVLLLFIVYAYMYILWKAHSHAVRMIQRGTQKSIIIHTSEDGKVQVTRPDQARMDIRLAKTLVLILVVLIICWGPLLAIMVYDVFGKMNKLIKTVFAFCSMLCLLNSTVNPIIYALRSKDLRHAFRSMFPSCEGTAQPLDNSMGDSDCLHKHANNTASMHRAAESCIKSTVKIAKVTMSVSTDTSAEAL
Sequence of Cannabinoid receptor 1 (Rattus norvegicus) (P20272 whole entry): as above

Row | Structure (SMILES) | IC50 (Cannabinoid receptor 2 [1]) [nM] | Emax (Cannabinoid receptor 2 [2]) [%] | IC50 (Cannabinoid receptor 1 [3]) [nM] | Emax (Cannabinoid receptor 1 [4]) [%] | fraction unbound [5] | further results
1 | O=C(c1cccc(Cl)c1Cl)c1nc(CN2CCOCC2)c2ccccn12 | 5 | 94 | 2560 | 66 | 0.24 | IC50 (Cannabinoid receptor 2 [6]): 11 nM; Emax [7]: 87%; IC50 (Cannabinoid receptor 1 [8]): 1070 nM; Emax [9]: 104%; Activity (Rattus norvegicus [10]): Dose-dependent effect; concentration at 1 h [11]: 4500 nM; concentration at 1 h [12]: 5400 nM; concentration at 1 h [13]: 110 nM; Activity (Rattus norvegicus [14]): Toxic; fraction unbound [15]: 0.24
2 | COc1ccc2c(c1)c(CCN1CCOCC1)c(C)n2C(=O)c1cccc(Cl)c1Cl |  |  |  |  |  | Ki (Cannabinoid receptor 2 [16]): 10 nM; Ki (Cannabinoid receptor 1 [17]): 2000 nM
3 | O=C(NC(c1cccnc1)C(F)(F)F)c1nc(N2CCOCC2)c2cnccn12 (stereo not given) | 69 | 98 | > 17000 |  | 0.25 | 
4 | O=C(N[C@H](c1ccccn1)C(F)(F)F)c1nc(N2CCOCC2)c2cnccn12 | 139 | 94 | > 17000 |  | 0.18 | 
5 | O=C(NCC1(CO)CCCC1)c1nc(CN2CCC(F)(F)CC2)n2ccccc12 | 3 | 88 | 68 | 99 |  | 
6 | O=C(NC(c1ccncc1)c1ccc(F)cc1)c1nc(N2CCC(F)(F)C2)c2cnccn12 (stereo not given) | 92 | 96 | > 17000 |  | 0.03 | 
7 | O=C(NC(C1CC1)C1CC1)c1nc(C2CC2)n2ccccc12 | 7 | 99 | > 17000 |  | 0.03 | 
8 | C[C@@H](NC(=O)c1nc(N2CCC(F)(F)CC2)c2cnccn12)C(C)(C)C | 36 | 99 | > 17000 |  | 0.06 | 
9 | O=C(c1cccc(Cl)c1Cl)c1nc(CN2CCC(F)(F)CC2)c2ccccn12 | 0.3 | 110 | 90 | 101 |  | 
10 | O=C(NCC1(CO)CCCC1)c1nc(N2CCOCC2)n2ccccc12 | 33 | 99 | > 17000 |  | 0.16 | IC50 (Cannabinoid receptor 2 [6]): 58 nM; Emax [7]: 87%; IC50 (Cannabinoid receptor 1 [8]): > 17000 nM; Activity (Rattus norvegicus [10]): inactive; concentration at 2 h [18]: 4300 nM; concentration at 2 h [19]: 1300 nM; concentration at 2 h [20]: 300 nM; fraction unbound [15]: 0.16
11 | CC(C)(C)CNC(=O)c1nc(C2CC2)n2ccccc12 | 21 | 97 | > 17000 |  | 0.05 | 
12 | O=C(c1cccc(F)c1C(F)(F)F)c1nc(CN2CCOCC2)c2ccccn12 | 0.7 | 98 | 2230 | 97 | 0.03 | 
13 | O=C(Nc1cccc(C(F)(F)F)n1)c1nc(CN2CCC(F)(F)CC2)c2ccccn12 | 1.7 | 98 | 347 | 100 |  | 
14 | O=C(Nc1cccc(C(F)(F)F)n1)c1nc(CN2CCS(=O)(=O)CC2)c2ccccn12 | 44 | 80 | 12700 | 54 | 0.11 | 
15 | O=C(N[C@H](c1ccccn1)C(F)(F)F)c1nc(N2CCOCC2)n2ccccc12 | 21 | 97 | 705 | 55 | 0.1 | 
